Here are results for ten molecules from ChEMBL document CHEMBL3232815, “Synthesis and anticonvulsant activity of some new pyrazolo[3,4-b]pyrazines and related heterocycles” (2014).

Common to all, as to format: functional
What all share (settings): route intraperitoneal

Assay [1] relates to Mus musculus. In words: Anticonvulsant activity in Swiss Webster mouse assessed as PTZ-induced clonic seizures at 10 mg/kg, ip pretreated 20 mins before PTZ challenge and measured 1 hr post PTZ challenge relative to control. In outline: (§1)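 Male adult Swiss–Webster mice, 22–30 g, 12 h light/dark cycle at 25 °C, food and water ad libitum. Compound 10 mg/kg ip (0.2% in corn oil), one group per compound (8 animals), 20 min before PTZ 75 mg/kg ip (1.5% in saline). Watched 1 h for seizure onset (min) and % animals convulsing; 24 h survival noted. Phenobarbital 30 mg/kg reference; p vs PTZ group.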

Assay [2] has as its system Mus musculus. In words: Anticonvulsant activity in Swiss Webster mouse assessed as PTZ-induced tonic seizures at 10 mg/kg, ip pretreated 20 mins before PTZ challenge and measured 1 hr post PTZ challenge relative to control. The gist of the method:
as §1

In assay [3] the test system is Mus musculus. Kind of assay: Anticonvulsant activity in Swiss Webster mouse assessed as survivors level at 10 mg/kg, ip pretreated 20 mins before PTZ challenge and measured 24 hrs post PTZ challenge relative to control. In outline:
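Male adult Swiss–Webster mice (22–30 g), 8 per group. Compounds are given ip at 10 mg/kg (0.2% in corn oil) 20 min before PTZ 75 mg/kg ip (1.5% in saline), the minimal convulsive dose. Animals are watched for 1 h after PTZ. Survivors are counted at 24 h and expressed as % survivors against the PTZ-only control. Significance is tested at p<0.05 and p<0.01.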

Assay [4] has as its system Mus musculus. Kind of assay: Anticonvulsant activity in Swiss Webster mouse assessed as PTZ-induced clonic seizures at 30 mg/kg, ip pretreated 20 mins before PTZ challenge and measured 1 hr post PTZ challenge relative to control. The gist of the method: (§2)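 Male adult Swiss–Webster mice (22–30 g), 8 per group, with a 12 h light/dark cycle at 25 °C. The reference drug phenobarbital sodium is given at 30 mg/kg ip 20 min before PTZ 75 mg/kg ip (1.5% solution in saline). Clonic and tonic seizure onset (min) and % animals convulsing are scored over 1 h. Survivors are counted at 24 h. Comparison is with the PTZ-only group.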

Assay [5] deals with Mus musculus. In words: Anticonvulsant activity in Swiss Webster mouse assessed as PTZ-induced tonic seizures at 30 mg/kg, ip pretreated 20 mins before PTZ challenge and measured 1 hr post PTZ challenge relative to control. In outline: as §2
The subject of assay [6] is Mus musculus. In words: Anticonvulsant activity in Swiss Webster mouse assessed as survivors level at 30 mg/kg, ip pretreated 20 mins before PTZ challenge and measured 24 hrs post PTZ challenge relative to control. The gist of the method:
as §2

On to `COc1ccc(C2SCC(=O)N2NC(=O)c2nc3c(C)nn(-c4ccccc4)c3nc2-c2ccccc2)cc1OC` (stereo not given), for which the Activity in the assay with Mus musculus [1] worked out at 87.5%; with Mus musculus [2] it was 0%. For the same molecule, in the assay on Mus musculus [3], the survival at 10 mg/kg was 100%.
Regarding `Cc1nn(-c2ccccc2)c2nc(-c3ccccc3)c(C(=O)NN3C(=O)CSC3c3ccccc3)nc12` (stereo not given), the values for the Activity in the assay on Mus musculus [1] and in the assay on Mus musculus [2] were 75% and 12.5%, respectively. In addition, the survival at 10 mg/kg in the assay on Mus musculus [3] amounted to 87.5%.
The like results for `Cc1nn(-c2ccccc2)c2nc(-c3ccccc3)c(-c3nn4cc(-c5ccccc5)nc4s3)nc12` were, in that order, 87.5%, 12.5% and 87.5%.
The like results for `Cc1nn(-c2ccccc2)c2nc(-c3ccccc3)c(C(=O)NN3C(=O)CSC3c3ccc([N+](=O)[O-])cc3)nc12` (stereo not given) were, in that order, 87.5%, 25% and 75%.
The corresponding values for `Cc1nn(-c2ccccc2)c2nc(-c3ccccc3)c(C(=O)NN3C(=O)CSC3c3ccc(Cl)cc3)nc12` (stereo not given) are 75%, 25% and 75%.
As to `Cc1nn(-c2ccccc2)c2nc(-c3ccccc3)c(C(=O)NN3C(=O)CSC34CCCC4)nc12`, the figures for the Activity in the assay with Mus musculus [1] and in the assay on Mus musculus [2] were 100% and 25%, respectively. Further, in the assay on Mus musculus [3], the survival at 10 mg/kg is 75%.
The like results for `Cc1nn(-c2ccccc2)c2nc(-c3ccccc3)c(-c3nn4cc(-c5ccc(Br)cc5)nc4s3)nc12` were, in that order, 87.5%, 37.5% and 62.5%.
In the case of `Cc1nn(-c2ccccc2)c2nc(-c3ccccc3)c(C(=O)NN3C(=O)CSC3(C)C)nc12`, the figures for the Activity in the assay on Mus musculus [1] and in the assay on Mus musculus [2] were 100% and 75%, respectively. Further, the survival at 10 mg/kg in the assay on Mus musculus [3] was 25%.
As for `Cc1nn(-c2ccccc2)c2nc(-c3ccccc3)c(C(=O)NN3C(=O)CSC34CCCCC4)nc12`, the Activity with Mus musculus [1] and with Mus musculus [2] was 100% in each case. The survival at 10 mg/kg in the assay with Mus musculus [3] was 0%.
With `CCC1(c2ccccc2)C(=O)N=C([O-])NC1=O.[Na+]` (stereo not given) [PHENOBARBITAL SODIUM], the Activity in the assay with Mus musculus [4] and in the assay on Mus musculus [5] was 0% each time. Moreover, the survival at 30 mg/kg in the assay on Mus musculus [6] was found to be 100%.
